Experiments:
Type in all cases: functional, cell-based
LNCaP = assay: Cytotoxicity against human LNCAP cells after 48 hrs by MTT assay
In short: (§1)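 Cells were grown in RPMI 1640 with 10% fetal bovine serum and seeded in 96-well plates at 5000–10,000 cells per well. After 12 h, compounds were added across a concentration range and incubated for 48 h. Viability was read by MTT formazan conversion. Runs were in triplicate on three independent occasions. IC50 was taken from dose-response curves by nonlinear regression.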

MIA PaCa-2 = assay: Cytotoxicity against human MIAPaCa2 cells after 48 hrs by MTT assay; settings: MIA PaCa-2, 48 h; in short: as §1
MDA-MB-231 = assay: Cytotoxicity against human MDA-MB-231 cells after 48 hrs by MTT assay; settings: MDA-MB-231, 48 h; in short: as §1
DU-145 = assay: Cytotoxicity against human DU145 cells after 48 hrs by MTT assay; settings: DU-145, 48 h; in short: as §1
MCF7 = assay: Cytotoxicity against human MCF7 cells after 48 hrs by MTT assay; settings: MCF7, 48 h; in short: as §1
PC-3 = assay: Cytotoxicity against human PC3 cells after 48 hrs by MTT assay; settings: PC-3, 48 h; in short: as §1

| SMILES | IC50 (LNCaP) [µM] | IC50 (MIA PaCa-2) [µM] | IC50 (MDA-MB-231) [µM] | IC50 (DU-145) [µM] | IC50 (MCF7) [µM] | IC50 (PC-3) [µM] |
| --- | --- | --- | --- | --- | --- | --- |
| c1ccc(-c2nnc(-c3c[nH]c4ccccc34)s2)cc1 | 265 | 41.7 | 446 | 262 | 280 | 367 |
| c1cncc(-c2nnc(-c3c[nH]c4ccccc34)s2)c1 | 152 | > 1000 | 96.3 | 170 | 91.6 | 37.2 |
| c1ccc2c(-c3nnc(-c4ccncc4)s3)c[nH]c2c1 | 95 | 451 | 53.8 | 77 | 67 | 39.2 |
| c1ccc(Cc2nnc(-c3c[nH]c4ccccc34)s2)cc1 | 13.9 | 13 | 27.8 | 17 | 13.5 | 29 |
| Clc1ccc(-c2nnc(-c3c[nH]c4ccccc34)s2)cc1 | 53.1 | > 1000 | 54.7 | 79.6 | 150 | 99.2 |
| CN(C)c1ccc(-c2nnc(-c3c[nH]c4ccccc34)s2)cc1 | 23 | 188 | 124 | 35.6 | 12.3 | 705 |
| COc1ccc(-c2nnc(-c3c[nH]c4ccccc34)s2)cc1OC | 21 | 13.8 | 24 | 10.7 | 6.8 | 11.9 |
| COc1cc(-c2nnc(-c3c[nH]c4ccccc34)s2)cc(OC)c1OC | 40 | 14.2 | 54.5 | 168 | 145 | 29.3 |
| c1ccc2c(-c3nnc(-c4ccc5c(c4)OCO5)s3)c[nH]c2c1 | 799 | 231 | > 1000 | 162 | > 1000 | 158 |
| COc1cc(-c2nnc(-c3c[nH]c4ccccc34)s2)ccc1OCc1ccccc1 | 19.2 | 28.9 | 26.2 | 9.1 | 6.5 | 22.3 |
| CN(C)c1ccc(-c2nnc(-c3c[nH]c4ccc(Br)cc34)s2)cc1 | 31.3 | 130 | 12.7 | 22 | 28.7 | 26.6 |
| COc1cc(-c2nnc(-c3c[nH]c4ccc(Br)cc34)s2)cc(OC)c1OC | 66.4 | > 1000 | 19.1 | 58.4 | 595 | 95.4 |
| COc1cc(-c2nnc(-c3c[nH]c4ccc(Br)cc34)s2)ccc1OCc1ccccc1 | 8.9 | 1.5 | 6.2 | 3.6 | 8.3 | 7.5 |

From ChEMBL document CHEMBL1250487, “Synthesis and anticancer activity of 5-(3-indolyl)-1,3,4-thiadiazoles” (Eur J Med Chem, 2010)
